Active and inactive are the calls of the source. The rule behind the calls is not given here.

Data on five molecules can be found in ChEMBL document CHEMBL4725436, “Gibberellin JRA-003: A Selective Inhibitor of Nuclear Translocation of IKKα” (ACS Med Chem Lett, 2020).

One series has as its system RCK8. In words: Cytotoxicity against human RC-K8 cells assessed as reduction in cell viability measured after 24 hrs by CellTiter-Glo luminescent assay. Format: functional, cell-based. As to conditions: RCK8, 24 h. A digest of the protocol: (§1)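 High-throughput viability screen of test agents across a panel of 22 cancerous and noncancerous human cell lines. Viability was read by CellTiter-Glo luminescence.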
(In general: ATP-based viability assays read luminescence as a measure of living cells.)

The nature of series [1]: Cytotoxicity against human Hs895T cells assessed as reduction in cell viability measured after 24 hrs by CellTiter-Glo luminescent assay. The series is classed as functional, cell-based. The method, boiled down: as §1
In another series the target is Transcription factor p65 (Homo sapiens, UniProt Q04206). The experiment in a line: Binding affinity to NF-kappaB RelA (unknown origin) by SPR analysis. A general note: In SPR one partner is held on a chip, and binding of the other changes the refractive index at the surface.
Sequence of Transcription factor p65 (Q04206 whole entry): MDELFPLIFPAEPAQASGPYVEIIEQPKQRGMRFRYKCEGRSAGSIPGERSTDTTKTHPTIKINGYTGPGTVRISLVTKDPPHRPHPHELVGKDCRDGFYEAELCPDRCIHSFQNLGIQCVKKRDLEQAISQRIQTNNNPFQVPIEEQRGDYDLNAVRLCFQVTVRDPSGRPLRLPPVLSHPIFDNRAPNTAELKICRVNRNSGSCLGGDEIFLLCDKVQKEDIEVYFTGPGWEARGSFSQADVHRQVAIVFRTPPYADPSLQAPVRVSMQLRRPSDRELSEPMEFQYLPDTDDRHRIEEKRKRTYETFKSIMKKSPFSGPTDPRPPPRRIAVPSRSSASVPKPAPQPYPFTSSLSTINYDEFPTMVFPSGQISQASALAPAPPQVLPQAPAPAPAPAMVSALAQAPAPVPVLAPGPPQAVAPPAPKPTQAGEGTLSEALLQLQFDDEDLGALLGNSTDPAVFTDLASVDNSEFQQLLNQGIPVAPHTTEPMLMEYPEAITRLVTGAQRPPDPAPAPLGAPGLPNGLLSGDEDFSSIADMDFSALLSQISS
In a further series the test system is PSN1. In words: Cytotoxicity against human PSN1 cells assessed as reduction in cell viability measured after 24 hrs by CellTiter-Glo luminescent assay. The series is classed as functional, cell-based. As to conditions: PSN1, 24 h. A digest of the protocol:
as §1

For another series, the system named is HCC1599. In words: Cytotoxicity against human HCC1599 cells assessed as reduction in cell viability measured after 24 hrs by CellTiter-Glo luminescent assay. The series is classed as functional, cell-based. To be noted: HCC1599, 24 h. A digest of the protocol:
as §1

In series [2] the target is T1, Nuclear factor NF-kappa-B p105 subunit (Homo sapiens, UniProt P19838).
T1 sequence (P19838 whole entry): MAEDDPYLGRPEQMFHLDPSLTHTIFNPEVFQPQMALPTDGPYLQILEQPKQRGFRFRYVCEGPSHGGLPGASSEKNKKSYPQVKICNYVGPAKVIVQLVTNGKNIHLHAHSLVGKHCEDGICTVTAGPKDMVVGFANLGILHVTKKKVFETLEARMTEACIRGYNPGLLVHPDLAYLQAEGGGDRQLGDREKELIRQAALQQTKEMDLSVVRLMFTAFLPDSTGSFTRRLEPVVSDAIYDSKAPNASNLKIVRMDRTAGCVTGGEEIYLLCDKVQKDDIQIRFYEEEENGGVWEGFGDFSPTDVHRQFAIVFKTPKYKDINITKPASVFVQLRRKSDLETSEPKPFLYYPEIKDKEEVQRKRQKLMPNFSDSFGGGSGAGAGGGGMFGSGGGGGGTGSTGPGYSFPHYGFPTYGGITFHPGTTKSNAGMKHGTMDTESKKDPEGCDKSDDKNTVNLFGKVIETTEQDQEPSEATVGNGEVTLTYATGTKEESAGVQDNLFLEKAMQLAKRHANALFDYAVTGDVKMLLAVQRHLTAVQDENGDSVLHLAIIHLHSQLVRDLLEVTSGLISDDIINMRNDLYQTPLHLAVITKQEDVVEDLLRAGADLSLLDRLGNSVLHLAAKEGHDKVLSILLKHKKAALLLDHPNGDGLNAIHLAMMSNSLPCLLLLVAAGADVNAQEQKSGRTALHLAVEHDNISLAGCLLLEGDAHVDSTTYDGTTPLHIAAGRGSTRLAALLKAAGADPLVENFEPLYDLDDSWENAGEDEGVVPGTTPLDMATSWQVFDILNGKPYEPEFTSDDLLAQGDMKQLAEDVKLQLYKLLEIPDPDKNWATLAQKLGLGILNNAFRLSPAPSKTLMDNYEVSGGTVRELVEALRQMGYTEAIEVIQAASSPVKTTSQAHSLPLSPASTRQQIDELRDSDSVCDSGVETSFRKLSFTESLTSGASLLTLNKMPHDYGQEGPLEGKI
The experiment in a line: Binding affinity to NF-kappaB p50 (unknown origin) by SPR analysis.

The test system of another series is HEK-293T. The experiment in a line: Cytotoxicity against human HEK293T cells assessed as reduction in cell viability measured after 24 hrs by CellTiter-Glo luminescent assay. Format: cell-based. The method, boiled down:
as §1

Series [3] is described as follows: Cytotoxicity against human Hs888Lu cells assessed as reduction in cell viability measured after 24 hrs by CellTiter-Glo luminescent assay. The series is classed as cell-based. A digest of the protocol:
as §1

A short description of series [4]: Cytotoxicity against human Hs578Bst cells assessed as reduction in cell viability measured after 24 hrs by CellTiter-Glo luminescent assay. Format: cell-based. A digest of the protocol:
as §1

The nature of series [5]: Inhibition of IKKalpha/IKKbeta in human HEK293T cells transfected with firefly luciferase gene assessed as inhibition of TNF-alpha-stimulated NF-kappaB signalling preincubated for 1 hr followed by TNF alpha stimulation measured after 3 hrs by luciferase reporter gene assay. Format: cell-based. As to conditions: HEK-293T. A digest of the protocol:
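Commercial NF-κB-driven luciferase reporter assay in HEK 293T cells stimulated with TNFα. EC50 was derived from the luminescence readout.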
(In general: A reporter such as luciferase makes a cellular process visible.)

Another series deals with Hs-578T. In words: Cytotoxicity against human Hs-578T cells assessed as reduction in cell viability measured after 24 hrs by CellTiter-Glo luminescent assay. Format: functional, cell-based. The method, boiled down:
as §1

The next series relates to SUD4. The experiment in a line: Cytotoxicity against human SU-DHL-4 cells assessed as reduction in cell viability measured after 24 hrs by CellTiter-Glo luminescent assay. Format: functional, cell-based. As to conditions: SU-DHL-4, 24 h. A digest of the protocol:
as §1

The subject of a further series is CA46. In words: Cytotoxicity against human CA46 cells assessed as reduction in cell viability measured after 24 hrs by CellTiter-Glo luminescent assay. The series is classed as functional, cell-based. To be noted: CA46, 24 h. The method, boiled down:
as §1

Series [6] can be described thus: Cytotoxicity against human Hs895SK cells assessed as reduction in cell viability measured after 24 hrs by CellTiter-Glo luminescent assay. To be noted: Hs 895.Sk. The series is classed as cell-based. The method, boiled down: as §1
Another series concerns NCI-H446. In words: Cytotoxicity against human NCI-H446 cells assessed as reduction in cell viability measured after 24 hrs by CellTiter-Glo luminescent assay. The series is classed as functional, cell-based. As to conditions: NCI-H446, 24 h. The method, boiled down: as §1
Series [7] in a line: Toxicity in po dosed rat. Format: organism-based. To be noted: in vivo.
Series [8] concerns the target T2, Inhibitor of nuclear factor kappa-B kinase subunit alpha (Homo sapiens) (UniProt O15111).
T2 sequence (whole entry): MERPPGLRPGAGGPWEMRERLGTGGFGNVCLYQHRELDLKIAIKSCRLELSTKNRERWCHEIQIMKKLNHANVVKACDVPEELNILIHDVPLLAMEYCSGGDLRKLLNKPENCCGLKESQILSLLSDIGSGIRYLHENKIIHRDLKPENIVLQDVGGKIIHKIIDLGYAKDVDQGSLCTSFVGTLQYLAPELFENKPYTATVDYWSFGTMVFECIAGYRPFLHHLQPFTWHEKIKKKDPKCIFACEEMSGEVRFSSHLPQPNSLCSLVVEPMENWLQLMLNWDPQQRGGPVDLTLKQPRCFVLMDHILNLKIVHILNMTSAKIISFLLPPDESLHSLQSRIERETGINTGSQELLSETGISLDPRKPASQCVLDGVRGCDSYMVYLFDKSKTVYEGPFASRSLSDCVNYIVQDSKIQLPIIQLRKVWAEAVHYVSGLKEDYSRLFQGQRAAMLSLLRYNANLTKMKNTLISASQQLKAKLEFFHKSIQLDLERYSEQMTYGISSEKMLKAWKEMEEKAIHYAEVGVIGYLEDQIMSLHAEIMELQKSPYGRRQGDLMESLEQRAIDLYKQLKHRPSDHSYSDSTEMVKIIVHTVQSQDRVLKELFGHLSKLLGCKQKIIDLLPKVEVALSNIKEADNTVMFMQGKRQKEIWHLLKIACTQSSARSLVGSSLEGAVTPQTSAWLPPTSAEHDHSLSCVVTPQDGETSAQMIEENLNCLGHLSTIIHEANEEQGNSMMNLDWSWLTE
The experiment in a line: Irreversible covalent binding affinity to IKKalpha in human HeLa cells at 10 uM preincubated with IL-1 beta for 3 hrs followed by incubation with compound for 2 hrs measured following rigorous washing by pull down based western blotting analysis. The series is classed as cell-based. The method, boiled down:
(§2)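 Alkyne-tagged probe pull-down in IL-1β-stimulated HeLa cells. Protein captured by the probe was analysed by Western blotting.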

The target of series [9] is T2, Inhibitor of nuclear factor kappa-B kinase subunit alpha (Homo sapiens). In words: Binding affinity to IKKalpha in human HeLa cells at 10 uM preincubated with IL-1 beta for 3 hrs followed by incubation with compound for 2 hrs by pull down based western blotting analysis. The series is classed as cell-based. A digest of the protocol:
as §2

Series [10] shares this target. In words: Binding affinity to IKKalpha in human HeLa cells at 50 uM preincubated with IL-1 beta for 3 hrs followed by incubation with compound for 2 hrs by pull down based western blotting analysis. The series is classed as cell-based. The method, boiled down:
as §2

The target of series [11] is T3, Inhibitor of nuclear factor kappa-B kinase subunit beta (Homo sapiens) (UniProt O14920).
T3 sequence (whole entry): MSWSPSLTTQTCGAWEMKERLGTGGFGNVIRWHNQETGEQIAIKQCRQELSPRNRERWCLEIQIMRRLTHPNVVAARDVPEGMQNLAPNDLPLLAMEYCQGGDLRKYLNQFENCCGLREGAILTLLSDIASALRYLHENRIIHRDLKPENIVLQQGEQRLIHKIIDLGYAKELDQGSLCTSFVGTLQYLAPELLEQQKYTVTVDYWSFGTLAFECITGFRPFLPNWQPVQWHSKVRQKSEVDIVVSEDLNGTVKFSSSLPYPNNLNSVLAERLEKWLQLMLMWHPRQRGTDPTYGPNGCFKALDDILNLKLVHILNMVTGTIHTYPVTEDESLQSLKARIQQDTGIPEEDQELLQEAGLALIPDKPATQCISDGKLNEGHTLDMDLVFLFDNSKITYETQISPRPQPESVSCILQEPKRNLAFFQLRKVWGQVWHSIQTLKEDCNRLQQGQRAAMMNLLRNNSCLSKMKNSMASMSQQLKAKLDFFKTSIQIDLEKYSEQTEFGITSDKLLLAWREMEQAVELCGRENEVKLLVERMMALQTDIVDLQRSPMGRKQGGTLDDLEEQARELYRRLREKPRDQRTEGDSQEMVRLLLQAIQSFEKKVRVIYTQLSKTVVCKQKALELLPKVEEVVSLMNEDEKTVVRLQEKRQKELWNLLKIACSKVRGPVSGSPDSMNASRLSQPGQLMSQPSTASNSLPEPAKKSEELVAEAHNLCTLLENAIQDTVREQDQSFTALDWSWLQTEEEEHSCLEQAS
The experiment in a line: Inhibition of JRA-031 binding to IKKbeta in TNF-alpha-stimulated human HEK293T cells at 1 uM pretreated with compound for 1 hr followed by labeling with JRA-031 for 1 hr followed by stimulation with TNF-alpha for 1 hr by pull down based mass spectrometry. As to conditions: HEK-293T. The series is classed as cell-based.

For series [12], the target named is T2, Inhibitor of nuclear factor kappa-B kinase subunit alpha (Homo sapiens). The experiment in a line: Inhibition of JRA-031 binding to IKKalpha in TNF-alpha-stimulated human HEK293T cells at 1 uM pretreated with compound for 1 hr followed by labeling with JRA-031 for 1 hr followed by stimulation with TNF-alpha for 1 hr by pull down based mass spectrometry. The series is classed as cell-based. To be noted: HEK-293T.

A word on the IC50: it is the concentration at which inhibition is half-maximal. One may read the Kd as the constant that tells how readily two partners part at equilibrium. Low values mean tighter binding, high ones weaker binding. As a reminder, the EC50 is the concentration at which the effect is half-maximal. In the case of `C=C1C[C@]23C[C@@]1(O)CC[C@@H]2c1cccc(C)c1[C@@H]3C(=O)O`, the concentration for half-maximal inhibition (IC50) (in the series with RCK8; in [1]; in the series on PSN1; in the series with HCC1599; with HEK-293T; in series [3]) was over 10 µM each time. The IC50 (in series [4]; in the series on Hs-578T; in the series on SUD4; in the series with CA46; in series [6]; with NCI-H446) was over 10 µM each time. Moreover, the Kd came to 6.34 µM on Transcription factor p65 and 0.076 µM in series [2]. Moreover, the 50% effective concentration (EC50) in series [5] was over 100 µM.
In general, LD50 refers to the dose expected to kill half of the subjects tested. Low values mean a more toxic substance, high ones a less toxic substance. As for `C=C1C[C@]23C[C@@]1(O)CC[C@H]2[C@@]12C=C[C@H](O)[C@@](C)(C(=O)O1)[C@H]2[C@@H]3C(=O)O` [GIBBERELLIN A3], the IC50 (with RCK8; in series [1]; in the series on PSN1; with HCC1599; in the series on HEK-293T; in series [3]) was over 10 µM throughout. For the same molecule, the IC50 (in series [4]; in the series on Hs-578T; in the series on SUD4; with CA46; in series [6]; in the series with NCI-H446) was over 10 µM in each case. The LD50 in series [7] stood at 6300 mg/kg. Further, the EC50 in series [5] is over 100 µM.
For the molecule `C#CCCNC(=O)[C@H]1[C@@H]2[C@@]3(C)C(=O)C=C[C@@]2(OC3=O)[C@@H]2CC[C@]3(O)C[C@@]21CC3=C`, the inhibition result in [8] and in [9] was “Active” throughout.
For `C#CCCNC(=O)[C@H]1[C@H]2[C@@]3(C=C[C@H](O)[C@@]2(C)C(=O)O3)[C@@H]2CC[C@]3(O)C[C@@]21CC3=C`, in series [10], the inhibition result was “inactive”.
With `C=C1C[C@]23C[C@@]1(O)CC[C@H]2[C@@]12C=C[C@H](O)[C@@](C)(C(=O)O1)[C@H]2[C@@H]3C(=O)OC`, the concentration for half-maximal inhibition (IC50) (in the series with RCK8; in series [1]; with PSN1; with HCC1599; in the series on HEK-293T; in series [3]) was over 10 µM each time. Also, the half-inhibitory concentration (IC50) (in [4]; in the series with Hs-578T; in the series on SUD4; in the series with CA46; in series [6]; with NCI-H446) was over 10 µM in each case. Also, in series [5], the EC50 is over 100 µM. Besides, the inhibition entry in [11] and in [12] was “inactive” throughout.
